High-throughput results as filed in PubChem.
Most compounds without a hit are left out; they make up all but 1.9% or so of the library.
HCV NS3 hel inh: inhibitors of Hepatitis C virus NS3 helicase. 0.56% of 290,000 active. AID 1800. NS3 helicase DNA unwinding, Cy5 molecular beacon fluorescence. inhibition, % at 10.9 µM;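 active = inhibition above the mean of all tested compounds plus 3 SD, set per campaign, cut at about 35% in these data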;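 note: 0% = DMSO wells and 100% = thioflavine S control wells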
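test system = hepatitis C virus NS3 helicase domain fragment enzyme | reagent = annealed dual-labelled DNA beacon duplex, ATP-started | times = 1 h at 25 °C | detection = Cy5 fluorescence, 0 and 60 min reads | read-out basis = percent inhibition from t60/t0 fluorescence ratio | control set = DMSO and thioflavine S | replication = one well per compound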
PP1 inh: blocks human PP1-alpha phosphatase, a PP5 counter-screen | P62136 | purified PP1alpha, OMFP fluorescence | inhibition, % at 6.7 µM | 0.9% of 320,000 active | AID 2235;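 active = inhibition above the mean inhibition of all tested compounds plus 3 SD, computed separately for each screening campaign, cut at about 15% in these data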
PP5 inh: blocks human protein phosphatase 5 activity. inhibition, % at 6.7 µM. purified PP5c, OMFP substrate fluorescence. AID 1987. P53041. 0.18% of 320,000 active;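 active = inhibition above the campaign's mean inhibition across all tested compounds plus 3 SD, cut at about 9.5% in these data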;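 note: 0% = DMSO only and 100% = 100 µM cantharidin control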
Target sequence (P53041 whole entry, looked up): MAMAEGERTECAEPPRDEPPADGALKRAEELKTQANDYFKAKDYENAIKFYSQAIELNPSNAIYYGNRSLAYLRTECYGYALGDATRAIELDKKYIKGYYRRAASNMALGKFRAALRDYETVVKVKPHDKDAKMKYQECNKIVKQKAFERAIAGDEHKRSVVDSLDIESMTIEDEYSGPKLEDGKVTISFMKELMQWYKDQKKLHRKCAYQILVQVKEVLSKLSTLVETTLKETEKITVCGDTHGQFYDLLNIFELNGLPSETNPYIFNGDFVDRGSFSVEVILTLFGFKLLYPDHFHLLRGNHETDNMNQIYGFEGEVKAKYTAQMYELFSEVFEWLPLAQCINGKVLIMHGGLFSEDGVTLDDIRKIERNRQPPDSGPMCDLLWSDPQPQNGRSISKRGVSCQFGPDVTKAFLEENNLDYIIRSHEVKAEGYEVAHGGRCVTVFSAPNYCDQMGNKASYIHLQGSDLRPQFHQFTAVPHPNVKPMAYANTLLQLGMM
DNA FID counter-1: displaces DNA intercalator in HCV helicase counter-screen; 0.17% of 290,000 active; DNA fluorescent intercalator displacement, fluorescence; inhibition, % at 7.9 µM;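 note: 0% = vehicle and 100% = reference compound; higher means more ethidium bromide displaced from hairpin DNA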
HIF act: HIF pathway transcriptional activation | activation, % at 7.5 µM (by protocol) | 0.32% of 300,000 active | U2OS HRE-luciferase reporter, luminescence; normalized: DMSO 0%, desferrioxamine 100% | AID 1910;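 active = mean activation of at least 10% of the iron chelator positive control signal, with at least half of replicates also reaching 10%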
NS3 hel confirm: confirmation of Hepatitis C virus NS3 helicase inhibitors. inhibition, % at 10.9 µM. 31% of 1,600 active. NS3 helicase DNA unwinding, Cy5 molecular beacon fluorescence. shares compounds with HCV NS3 hel inh;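 active = inhibition above the mean of all tested compounds plus 3 SD, cutoff set per campaign, cut at about 36% in these data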
DNA FID counter-2: counter-screen for HCV NS3 helicase inhibitors: DNA intercalator displacement; shares compounds with HCV NS3 hel inh; DNA fluorescent intercalator displacement, fluorescence; inhibition, % at 7.9 µM; 4% of 1,600 active;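 note: 0% = vehicle and 100% = reference compound; higher means more displacement of ethidium bromide from the DNA hairpin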
FID counter DR: DNA intercalator displacement in dose response; shares compounds with HCV NS3 hel inh; fluorescent intercalator displacement from DNA, fluorescence; IC50, µM; 120 tested, under 10 active; AID 2172; call rule not given here
Numbers without * were called inactive; i = inactive; . = not tested or not shown. Cut-off read from the data, not from the text of the source, unless noted: active = inhibition above about 37%; inactive = the rest.

SMILES	HCV NS3 hel inh	PP1 inh	PP5 inh	DNA FID counter-1	HIF act	NS3 hel confirm	DNA FID counter-2	others
CCOc1ccc(-n2c(SCC(=O)O)nc3sc4c(c3c2=O)CCCC4)cc1	20.5	0.3	1.2	-24.6	-1.0	.	.
CC(C)(C)c1ccc(S(=O)(=O)/N=C2\C=C(NS(=O)(=O)c3ccccc3)C(=O)c3ccccc32)cc1	43.4*	2.0	1.8	25.2	-0.1	82.0*	60.3*
Oc1cccc2ccc(/C=C/c3c(F)cccc3Cl)nc12	8.2	5.3	-0.5	-2.9	4.1	.	.
CCSc1nc2c(c(=O)[nH]1)C(c1cccnc1)C(C(=O)OC)=C(C)N2 (stereo not given)	39.2*	-7.0	1.5	-15.8	.	-2.5	-0.5
CCSc1nc2c(c(=O)[nH]1)C(c1ccncc1)C(C(=O)OC(C)C)=C(C)N2 (stereo not given)	6.9	0.5	3.0	-1.7	-0.6	.	.
Cc1cc(=O)n2c(c1C#N)SC1CCCCC12O (stereo not given)	55.1*	1.0	0.3	-0.3	.	-11.7	-0.1
Cc1cccc(OCC(=O)Nc2nnc(-c3ccco3)s2)c1	40.7*	9.1	1.6	-5.8	-0.6	-17.1	2.5
O=C1CC(=O)N(c2ccccc2)c2ccccc21	-4.4	-1.2	-1.5	5.2	-0.4	.	.
CC(=O)c1ccc(N2CCN(CC(=O)Nc3ccccc3C(=O)NC3CC3)CC2)c(F)c1	.	-6.3	-0.6	.	.	.	.
O=C1CS/C(=N/N=C/c2ccccc2)N1c1ccc(O)cc1	-7.0	-4.6	2.0	-5.9	-10.0	.	.
COC(=O)c1nc(N)sc1C	-4.1	-4.4	2.9	-0.6	0.5	.	.
Cc1ccc(O)c(/C=N/NC(=O)c2[nH]ncc2Br)c1	-0.7	-1.8	1.7	-2.1	6.9	.	.
O=C(CSc1ccc(-c2cccs2)nn1)NCCc1ccccc1	0.5	-3.6	-0.8	-9.3	0.0	.	.
COc1cc(C(=O)N/C(=C/c2ccc(F)cc2)C(=O)NC(C(=O)O)c2ccccc2)cc(OC)c1OC (stereo not given)	36.6*	5.2	-5.8	-24.1	-0.5	-12.8	-10.3
O=C(Nc1nnc(-c2ccncc2)o1)c1ccccc1	-7.5	-0.8	0.7	-2.7	-2.3	.	.
CCc1c(C(=O)NCCc2cccc(C)c2)[nH]c(C)c1C(C)=O	-0.3	-2.2	-2.2	-20.1	0.2	.	.
COc1ccc(NC(=O)CN(C)C(=O)c2ccc3[nH]c4c(c3c2)CC(C)CC4)cc1 (stereo not given)	.	-1.9	5.0	.	0.5	.	.
CC(C)n1c(SCC(=O)Nc2nncs2)nnc1-c1ccco1	18.7	0.3	0.7	-16.9	0.1	.	.
O=C(NC(Cc1ccccc1)C(=O)O)/C(=C\c1ccco1)NC(=O)c1ccccc1 (stereo not given)	36.5*	-2.7	2.0	-37.8	-0.2	54.1*	-16.7
CCOC(=O)C1Nc2ccc(C(=O)O)cc2C2C=CCC12 (stereo not given)	53.9*	33.9*	-1.1	-11.7	-0.8	67.4*	-15.5
CC(C)C(CCNC1CCN(C)CC1)c1ccc(Cl)cc1 (stereo not given)	-30.5	-2.1	0.0	24.9	-1.2	.	.
O=C(NCc1n[nH]c(=S)n1-c1ccc(Br)cc1)c1ccc(S(=O)(=O)N2CCOCC2)cc1	6.3	-1.8	3.8	-13.5	0.4	.	.
O=c1nc2s/c(=C\c3ccco3)c(=O)n2nc1Cc1ccc(F)cc1	47.2*	1.0	1.5	-12.2	0.2	9.3	5.2
Cc1cc(C)c(C#N)c(SCc2ccc(F)cc2)n1	3.7	0.1	2.8	-3.2	-0.1	.	.
COc1ccc(NC(=O)/C(C#N)=C\C=C\c2ccco2)cc1	84.8*	2.4	1.9	-16.7	2.8	-4.1	-0.2
SMILES	HCV NS3 hel inh	PP1 inh	PP5 inh	DNA FID counter-1	HIF act	NS3 hel confirm	DNA FID counter-2	others
O=C(Nc1ccc(OCC(F)(F)C(F)F)c(C(F)(F)F)c1)c1ccccc1	-17.4	7.0	9.4	0.8	2.5	.	.
CCN(CC)C(=O)COC(=O)c1cc(-c2ccco2)nc2ccccc12	44.5*	.	.	-23.1	-0.5	18.6	0.3
CCNC(=O)COC(=O)c1ccc(-n2nc(C)cc2C)cc1	-1.9	-5.6	-2.8	-4.1	-0.2	.	.
CCOc1ccc2[nH]c(=O)c(CN(Cc3nnnn3Cc3ccco3)C3CCCCC3)cc2c1	64.7*	-2.3	3.8	-21.4	0.2	-10.7	-22.9
CC(C)c1cc(=O)n2[nH]c(SCc3ccc(Cl)cc3)nc2n1	44.8*	4.6	-0.6	-25.1	2.5	-5.5	-24.4
COC(=O)c1cc2c(C(F)(F)F)nn(C)c2s1	-4.6	-4.5	1.6	-1.3	-0.9	.	.
CC(=O)C(C(C)=O)c1c(Cl)c(O)c(O)c2c(C(=O)c3ccccc3)coc12	37.5*	1.8	3.8	-6.6	3.8	-10.4	3.0
O=C1/C(=C\c2cc(Cl)c(O)c(Cl)c2)SC(=S)N1Cc1ccccc1	40.5*	.	.	-0.9	0.7	66.3*	33.7
O=C(NCC(=O)N1CCN(c2ccccc2O)CC1)c1ccc2c(c1)OCO2	2.9	3.8	-0.1	-17.4	-0.6	.	.
O=C(Nc1ccc(Cc2ccncc2)cc1)c1cccc([N+](=O)[O-])c1	-1.4	0.0	2.7	5.2	-0.1	.	.
O=C(Nc1cc(C(F)(F)F)ccc1N1CCOCC1)C1Cc2ccccc2CN1C(=O)c1ccco1 (stereo not given)	57.4*	11.4	1.6	-50.2	-0.5	-7.1	-23.2
Cc1cc(C)n(-c2ccc(C(=O)OCC(=O)c3ccc(Br)s3)cc2)n1	50.4*	12.5	-0.1	-40.8	-0.8	-4.3	-5.2
O=C1C(=O)N(Cc2ccco2)C(c2cccs2)/C1=C(\O)c1cccc([N+](=O)[O-])c1 (stereo not given)	42.8*	1.1	-1.3	-8.8	0.2	-0.9	17.3
Cn1c(=O)n(C)c2cc(NC(=O)c3ccccc3[N+](=O)[O-])c(Br)cc21	11.5	-1.4	1.0	1.3	0.1	.	.
CC(=O)NCCc1nc2cc(NS(=O)(=O)c3ccc(Cl)cc3)ccc2n1C	36.7*	-3.9	1.5	-20.4	-1.7	-2.5	-0.2
N/C(=N\OC(=O)CC(c1ccccc1)c1ccccc1)c1cccnc1	-0.8	-1.8	-1.6	-24.5	-0.9	.	.
Cc1ccc(S(=O)(=O)N2CCCCC2)cc1NC(=O)C1CCC1	.	-0.3	1.7	.	.	.	.
CCOC(=O)C1=C(N)n2c(s/c(=C/c3ccco3)c2=O)=C(C(=O)OC)C1c1ccco1 (stereo not given)	41.0*	7.3	1.9	-20.2	2.9	-3.2	8.9
